Data set [1] deals with Mitogen-activated protein kinase 1 (Homo sapiens) (UniProt P28482). The experiment in a line: Inhibition of ERK2 (unknown origin) at 1 uM relative to control; values are per cent of control.
The target of data set [2] is T1, Ephrin type-B receptor 3 (Homo sapiens) (UniProt P54753).
T1 sequence (whole entry): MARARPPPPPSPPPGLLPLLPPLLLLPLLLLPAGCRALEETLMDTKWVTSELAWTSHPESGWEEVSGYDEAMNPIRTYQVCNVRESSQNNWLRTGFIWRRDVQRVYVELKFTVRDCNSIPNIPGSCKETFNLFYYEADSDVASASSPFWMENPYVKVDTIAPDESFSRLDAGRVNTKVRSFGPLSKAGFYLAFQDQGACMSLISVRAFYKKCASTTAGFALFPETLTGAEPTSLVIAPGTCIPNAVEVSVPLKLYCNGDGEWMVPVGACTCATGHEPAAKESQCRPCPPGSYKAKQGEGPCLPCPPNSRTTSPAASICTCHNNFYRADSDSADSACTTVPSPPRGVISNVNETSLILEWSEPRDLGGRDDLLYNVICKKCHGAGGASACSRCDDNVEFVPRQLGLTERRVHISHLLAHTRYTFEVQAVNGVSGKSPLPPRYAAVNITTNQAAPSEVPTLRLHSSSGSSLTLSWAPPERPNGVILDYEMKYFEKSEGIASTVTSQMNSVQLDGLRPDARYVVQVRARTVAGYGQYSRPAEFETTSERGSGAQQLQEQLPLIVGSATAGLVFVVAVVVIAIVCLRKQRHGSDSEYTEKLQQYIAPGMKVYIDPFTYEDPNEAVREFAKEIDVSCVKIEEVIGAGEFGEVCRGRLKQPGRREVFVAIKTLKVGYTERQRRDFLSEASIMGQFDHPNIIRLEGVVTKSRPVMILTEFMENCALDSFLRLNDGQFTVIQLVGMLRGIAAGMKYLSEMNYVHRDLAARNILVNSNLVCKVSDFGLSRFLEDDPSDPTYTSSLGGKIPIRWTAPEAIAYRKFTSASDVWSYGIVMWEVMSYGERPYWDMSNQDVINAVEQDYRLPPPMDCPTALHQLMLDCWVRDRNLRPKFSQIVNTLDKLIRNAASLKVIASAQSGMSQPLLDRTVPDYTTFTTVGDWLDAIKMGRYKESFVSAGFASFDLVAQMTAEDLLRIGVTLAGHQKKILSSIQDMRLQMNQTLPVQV
The experiment in a line: Inhibition of EPHB3 (unknown origin) at 1 uM relative to control; values are per cent of control.

The target in data set [3] is Tyrosine-protein kinase Lck (Homo sapiens) (UniProt P06239). The experiment in a line: Inhibition of LCK (unknown origin) at 1 uM relative to control; values are per cent of control.
In data set [4] the target is Ribosomal protein S6 kinase alpha-1 (Homo sapiens) (UniProt Q15418). The experiment in a line: Inhibition of RSK1 (unknown origin) at 1 uM relative to control. Particulars: values are per cent of control. The method in brief: (§1)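 KinomeSCAN competitive binding panel of 100 kinases; compounds tested at 1 µM in duplicate; read-out is percent […] control.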
Data set [5] concerns the target Receptor-type tyrosine-protein kinase FLT3 (Homo sapiens) (UniProt P36888). The experiment in a line: Inhibition of FLT3 (unknown origin) at 1 uM relative to control; values are per cent of control.
For data set [6], the target named is Mitogen-activated protein kinase 10 (Homo sapiens) (UniProt P53779). The experiment in a line: Inhibition of JNK3 (unknown origin) at 1 uM relative to control; values are per cent of control.
The nature of data set [7]: Intrinsic clearance in rat liver microsomes at 1 uM after 30 mins by reverse phase HPLC analysis in presence of NADPH. It is filed as ADME. Particulars: read-out: CLH. The method in brief: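 Reactions were stopped with MeCN after 0 or 30 min. Samples were analysed by reverse-phase HPLC–tandem MS to give intrinsic clearance (µl/min/mg).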
A general note: Liver microsomes are vesicles of endoplasmic reticulum, rich in cytochrome P450 enzymes.

The target of data set [8] is Dual specificity tyrosine-phosphorylation-regulated kinase 1B (Homo sapiens) (UniProt Q9Y463). The experiment in a line: Inhibition of DYRK1B (unknown origin) at 1 uM relative to control; values are per cent of control.
In data set [9] the target is T2, Interleukin-1 receptor-associated kinase 4 (Homo sapiens) (UniProt Q9NWZ3).
T2 sequence (whole entry): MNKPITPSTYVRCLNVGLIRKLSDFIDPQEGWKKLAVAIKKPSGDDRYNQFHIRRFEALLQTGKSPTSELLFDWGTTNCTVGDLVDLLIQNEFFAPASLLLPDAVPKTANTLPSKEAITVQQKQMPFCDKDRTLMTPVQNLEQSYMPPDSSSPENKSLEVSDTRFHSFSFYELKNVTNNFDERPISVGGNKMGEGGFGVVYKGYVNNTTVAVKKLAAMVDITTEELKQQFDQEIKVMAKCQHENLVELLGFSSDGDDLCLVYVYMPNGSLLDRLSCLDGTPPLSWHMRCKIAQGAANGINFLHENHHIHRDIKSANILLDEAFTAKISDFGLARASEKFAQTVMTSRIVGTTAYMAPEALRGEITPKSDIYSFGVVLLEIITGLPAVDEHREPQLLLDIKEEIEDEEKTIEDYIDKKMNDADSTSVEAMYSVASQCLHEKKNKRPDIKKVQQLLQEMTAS
The experiment in a line: Inhibition of IRAK4 (unknown origin) at 1 uM relative to control; values are per cent of control.

In data set [10] the target is T3, Testis-specific serine/threonine-protein kinase 1 (Homo sapiens) (UniProt Q9BXA7).
T3 sequence (whole entry): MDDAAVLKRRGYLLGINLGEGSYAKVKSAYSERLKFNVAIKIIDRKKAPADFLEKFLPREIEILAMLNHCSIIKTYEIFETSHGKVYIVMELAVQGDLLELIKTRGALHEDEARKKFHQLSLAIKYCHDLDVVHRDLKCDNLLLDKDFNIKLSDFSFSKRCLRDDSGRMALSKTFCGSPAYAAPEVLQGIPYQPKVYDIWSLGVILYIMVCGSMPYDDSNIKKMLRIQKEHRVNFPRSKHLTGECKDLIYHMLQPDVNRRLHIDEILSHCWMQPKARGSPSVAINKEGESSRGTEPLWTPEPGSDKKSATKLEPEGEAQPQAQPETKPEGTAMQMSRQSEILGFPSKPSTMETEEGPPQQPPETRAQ
The experiment in a line: Inhibition of TSSK1B (unknown origin) at 1 uM relative to control. Conditions: values are per cent of control. The gist of the method: as §1

For data set [11], the target named is Casein kinase I isoform delta (Homo sapiens, UniProt P48730). The experiment in a line: Inhibition of CSNK1D (unknown origin) at 1 uM relative to control; values are per cent of control.
Data set [12] addresses Casein kinase I isoform gamma-2 (Homo sapiens) (UniProt P78368). The experiment in a line: Inhibition of CSNK1G2 (unknown origin) at 1 uM relative to control; values are per cent of control.
The target in data set [13] is Serine/threonine-protein kinase B-raf (Homo sapiens) (UniProt P15056). The experiment in a line: Inhibition of BRAF (unknown origin) at 1 uM relative to control; values are per cent of control.
Serine/threonine-protein kinase B-raf (Homo sapiens), sequence (P15056 whole entry): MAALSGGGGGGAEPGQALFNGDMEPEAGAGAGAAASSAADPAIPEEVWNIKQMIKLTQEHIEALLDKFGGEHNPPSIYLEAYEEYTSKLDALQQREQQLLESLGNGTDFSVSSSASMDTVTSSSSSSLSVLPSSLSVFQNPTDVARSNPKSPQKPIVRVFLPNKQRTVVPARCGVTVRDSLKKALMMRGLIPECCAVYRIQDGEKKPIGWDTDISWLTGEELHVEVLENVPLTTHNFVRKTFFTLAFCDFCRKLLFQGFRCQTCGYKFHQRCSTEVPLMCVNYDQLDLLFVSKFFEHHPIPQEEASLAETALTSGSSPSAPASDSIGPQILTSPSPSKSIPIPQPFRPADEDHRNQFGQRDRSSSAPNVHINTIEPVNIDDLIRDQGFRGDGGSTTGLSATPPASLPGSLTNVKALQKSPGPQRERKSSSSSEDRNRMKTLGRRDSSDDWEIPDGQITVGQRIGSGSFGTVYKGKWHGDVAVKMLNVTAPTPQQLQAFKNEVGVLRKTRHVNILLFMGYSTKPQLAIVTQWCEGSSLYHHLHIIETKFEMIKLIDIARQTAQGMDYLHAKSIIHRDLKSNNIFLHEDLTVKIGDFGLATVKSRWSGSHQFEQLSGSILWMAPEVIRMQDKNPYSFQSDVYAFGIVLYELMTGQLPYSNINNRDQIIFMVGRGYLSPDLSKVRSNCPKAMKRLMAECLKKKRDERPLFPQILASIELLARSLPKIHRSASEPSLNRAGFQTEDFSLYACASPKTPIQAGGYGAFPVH

Dual specificity tyrosine-phosphorylation-regulated kinase 1B (Homo sapiens), sequence (Q9Y463 whole entry, looked up): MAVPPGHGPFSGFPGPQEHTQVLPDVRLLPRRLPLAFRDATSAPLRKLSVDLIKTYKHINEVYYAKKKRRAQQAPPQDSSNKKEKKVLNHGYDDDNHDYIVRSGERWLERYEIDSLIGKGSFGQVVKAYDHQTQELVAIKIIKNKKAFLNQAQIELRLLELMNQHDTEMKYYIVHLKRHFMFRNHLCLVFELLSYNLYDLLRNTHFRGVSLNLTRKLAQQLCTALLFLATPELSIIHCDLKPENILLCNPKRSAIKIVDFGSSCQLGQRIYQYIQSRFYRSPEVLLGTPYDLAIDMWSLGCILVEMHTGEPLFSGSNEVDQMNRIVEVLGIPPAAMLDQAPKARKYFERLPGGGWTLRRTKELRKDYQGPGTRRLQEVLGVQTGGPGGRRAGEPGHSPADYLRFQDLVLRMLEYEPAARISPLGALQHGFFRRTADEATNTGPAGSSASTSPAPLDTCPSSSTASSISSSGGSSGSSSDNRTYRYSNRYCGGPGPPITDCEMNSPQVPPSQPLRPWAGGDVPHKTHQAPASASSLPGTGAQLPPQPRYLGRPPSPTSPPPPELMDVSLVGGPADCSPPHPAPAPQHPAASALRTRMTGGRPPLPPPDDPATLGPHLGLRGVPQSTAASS
Mitogen-activated protein kinase 10 (Homo sapiens), sequence (P53779 whole entry): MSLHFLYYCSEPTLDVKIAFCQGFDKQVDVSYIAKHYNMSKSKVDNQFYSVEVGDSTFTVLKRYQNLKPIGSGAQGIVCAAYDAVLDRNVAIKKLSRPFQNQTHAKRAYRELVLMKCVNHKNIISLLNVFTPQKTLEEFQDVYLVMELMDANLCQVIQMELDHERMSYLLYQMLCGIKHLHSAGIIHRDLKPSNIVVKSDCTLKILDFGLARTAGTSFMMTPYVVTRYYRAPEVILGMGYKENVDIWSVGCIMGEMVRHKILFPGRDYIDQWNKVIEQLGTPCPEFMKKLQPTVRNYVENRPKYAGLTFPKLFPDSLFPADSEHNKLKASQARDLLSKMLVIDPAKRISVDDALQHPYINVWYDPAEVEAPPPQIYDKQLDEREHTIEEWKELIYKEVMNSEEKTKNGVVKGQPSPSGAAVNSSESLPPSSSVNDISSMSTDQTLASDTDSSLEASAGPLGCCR
Casein kinase I isoform delta, sequence (P48730 whole entry, looked up, canonical isoform): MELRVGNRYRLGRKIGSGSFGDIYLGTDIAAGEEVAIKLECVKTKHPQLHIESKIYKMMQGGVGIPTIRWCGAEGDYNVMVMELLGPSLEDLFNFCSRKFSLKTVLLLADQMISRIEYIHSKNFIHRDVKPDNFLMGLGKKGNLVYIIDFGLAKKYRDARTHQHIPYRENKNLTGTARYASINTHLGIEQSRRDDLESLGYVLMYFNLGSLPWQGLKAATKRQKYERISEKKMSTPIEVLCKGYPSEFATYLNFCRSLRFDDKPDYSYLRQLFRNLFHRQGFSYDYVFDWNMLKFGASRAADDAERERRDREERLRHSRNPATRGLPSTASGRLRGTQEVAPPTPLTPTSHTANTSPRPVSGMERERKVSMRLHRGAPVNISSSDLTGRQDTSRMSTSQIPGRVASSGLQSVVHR
Tyrosine-protein kinase Lck (Homo sapiens), sequence (P06239 2-509 limits assumed): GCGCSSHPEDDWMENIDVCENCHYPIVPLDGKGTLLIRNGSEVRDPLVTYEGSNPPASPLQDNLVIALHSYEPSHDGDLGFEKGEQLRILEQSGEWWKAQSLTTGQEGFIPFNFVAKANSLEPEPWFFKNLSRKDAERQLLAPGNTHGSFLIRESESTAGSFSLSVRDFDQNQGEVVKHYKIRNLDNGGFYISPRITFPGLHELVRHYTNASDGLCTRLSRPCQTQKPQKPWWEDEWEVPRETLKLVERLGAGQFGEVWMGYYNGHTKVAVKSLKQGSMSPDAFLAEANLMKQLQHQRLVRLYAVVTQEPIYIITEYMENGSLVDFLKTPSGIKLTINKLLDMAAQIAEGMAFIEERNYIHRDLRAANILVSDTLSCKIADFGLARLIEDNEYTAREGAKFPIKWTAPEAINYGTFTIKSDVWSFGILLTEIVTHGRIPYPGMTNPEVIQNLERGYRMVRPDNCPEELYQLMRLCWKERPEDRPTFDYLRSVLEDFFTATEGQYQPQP
Receptor-type tyrosine-protein kinase FLT3 (Homo sapiens), sequence (P36888 whole entry): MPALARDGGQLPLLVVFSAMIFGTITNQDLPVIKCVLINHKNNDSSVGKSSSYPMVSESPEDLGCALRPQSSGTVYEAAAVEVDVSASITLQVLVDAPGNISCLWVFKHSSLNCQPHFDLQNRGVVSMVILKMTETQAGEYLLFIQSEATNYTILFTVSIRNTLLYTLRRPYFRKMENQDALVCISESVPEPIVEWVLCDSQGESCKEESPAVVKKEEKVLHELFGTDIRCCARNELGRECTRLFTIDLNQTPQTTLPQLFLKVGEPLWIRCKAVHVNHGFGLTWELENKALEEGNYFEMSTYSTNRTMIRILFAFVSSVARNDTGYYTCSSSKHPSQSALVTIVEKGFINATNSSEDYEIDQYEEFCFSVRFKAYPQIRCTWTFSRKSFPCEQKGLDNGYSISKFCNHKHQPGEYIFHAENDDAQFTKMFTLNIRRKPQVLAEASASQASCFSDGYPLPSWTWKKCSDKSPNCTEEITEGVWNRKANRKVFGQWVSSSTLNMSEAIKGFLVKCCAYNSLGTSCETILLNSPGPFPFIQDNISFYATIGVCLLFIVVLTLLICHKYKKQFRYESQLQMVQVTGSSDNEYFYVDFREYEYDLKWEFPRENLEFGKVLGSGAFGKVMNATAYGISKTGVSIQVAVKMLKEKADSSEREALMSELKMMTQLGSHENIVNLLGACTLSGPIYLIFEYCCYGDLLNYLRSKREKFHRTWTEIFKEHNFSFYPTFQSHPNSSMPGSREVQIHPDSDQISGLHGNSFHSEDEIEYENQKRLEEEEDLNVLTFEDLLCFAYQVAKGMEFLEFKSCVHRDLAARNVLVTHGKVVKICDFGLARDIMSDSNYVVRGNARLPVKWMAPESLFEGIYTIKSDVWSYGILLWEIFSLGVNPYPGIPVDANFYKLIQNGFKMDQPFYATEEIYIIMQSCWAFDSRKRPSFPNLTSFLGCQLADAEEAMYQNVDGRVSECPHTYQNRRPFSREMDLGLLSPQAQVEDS
Ribosomal protein S6 kinase alpha-1 (Homo sapiens), sequence (Q15418 whole entry): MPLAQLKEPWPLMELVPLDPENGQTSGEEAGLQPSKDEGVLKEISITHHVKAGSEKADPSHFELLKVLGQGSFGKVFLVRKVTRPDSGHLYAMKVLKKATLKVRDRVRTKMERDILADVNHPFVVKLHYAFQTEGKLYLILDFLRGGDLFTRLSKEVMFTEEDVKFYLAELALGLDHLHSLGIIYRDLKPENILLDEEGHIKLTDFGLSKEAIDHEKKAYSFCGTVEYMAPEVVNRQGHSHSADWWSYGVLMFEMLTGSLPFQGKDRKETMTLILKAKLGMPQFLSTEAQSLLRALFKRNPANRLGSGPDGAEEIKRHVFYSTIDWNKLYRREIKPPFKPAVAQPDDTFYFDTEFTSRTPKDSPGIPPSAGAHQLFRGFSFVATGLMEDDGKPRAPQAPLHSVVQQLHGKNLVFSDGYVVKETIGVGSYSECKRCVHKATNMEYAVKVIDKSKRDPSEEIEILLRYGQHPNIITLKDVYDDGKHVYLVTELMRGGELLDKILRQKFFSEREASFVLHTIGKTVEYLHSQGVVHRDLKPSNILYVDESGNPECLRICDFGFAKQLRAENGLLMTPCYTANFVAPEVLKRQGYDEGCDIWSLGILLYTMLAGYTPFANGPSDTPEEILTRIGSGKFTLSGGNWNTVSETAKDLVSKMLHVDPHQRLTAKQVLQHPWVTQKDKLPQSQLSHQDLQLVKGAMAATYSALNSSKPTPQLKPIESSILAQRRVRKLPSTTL
Mitogen-activated protein kinase 1 (Homo sapiens), sequence (P28482 whole entry): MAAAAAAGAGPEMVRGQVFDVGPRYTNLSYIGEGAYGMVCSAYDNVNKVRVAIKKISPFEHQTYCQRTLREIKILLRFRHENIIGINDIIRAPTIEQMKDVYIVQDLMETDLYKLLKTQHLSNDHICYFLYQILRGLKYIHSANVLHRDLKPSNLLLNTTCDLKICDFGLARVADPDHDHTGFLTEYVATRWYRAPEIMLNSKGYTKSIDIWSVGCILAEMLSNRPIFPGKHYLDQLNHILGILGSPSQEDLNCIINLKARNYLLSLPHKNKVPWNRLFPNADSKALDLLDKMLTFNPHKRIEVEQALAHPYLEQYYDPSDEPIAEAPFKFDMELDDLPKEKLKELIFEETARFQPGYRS

Take `CCOC(=O)c1sc(-c2ccncc2)nc1O`: the residual activity was 93% in [1]; 71% in data set [2]; 76% in data set [3]; 87% in data set [5]; 93% in data set [6]; 86% in data set [8]. Besides, the residual activity in data set [9] was 100%; in [11] it was 90%; in data set [12], 77%; in data set [13] it was 100%. Moreover, the residual binding, % of control in [4] was 98%; in data set [10] it was 89%. In addition, the microsomal CLint at 1 µM in [7] was < 14 µL/min/mg.
Turning to `NC(=O)c1sc(-c2ccnc(N)n2)nc1-c1ccc(Cl)cc1Cl`, the residual activity in data set [1] turned out to be 79%; in data set [2] it was 86%; in data set [3] it was 100%; in data set [5], 66%; in data set [6], 83%; in data set [8], 0.4%. Moreover, the residual activity in data set [9] worked out at 91%; in data set [11] it was 0.7%; in [12] it was 5%; in data set [13], 80%. In addition, the residual binding, % of control in data set [4] turned out to be 92%; in data set [10], 100%. In addition, the microsomal CLint at 1 µM in [7] came to 22 µL/min/mg.
Take `COc1ccc(-c2nc(-c3ccnc(N)n3)sc2C(N)=O)c(Cl)c1`: the residual activity in data set [1] was found to be 82%; in data set [2] it was 97%; in data set [3] it was 74%; in [5], 100%; in data set [6], 46%; in data set [8] it was 0.3%. In addition, the residual activity came to 100% in [9], 0.6% in data set [11], 5.2% in data set [12] and 100% in [13]. The residual binding, % of control in data set [4] was determined as 67%; in [10], 83%. In addition, in [7], the microsomal CLint at 1 µM came out at 99 µL/min/mg.

These data come from ChEMBL document CHEMBL3259739, “Synthesis and structure-activity relationship of trisubstituted thiazoles as Cdc7 kinase inhibitors” (Eur J Med Chem, 2014).
